Reference: ChEMBL document CHEMBL1649147, “Antistaphylococcal activity of dihydrophthalazine antifolates, a family of novel antibacterial drugs” (2009)
≈ marks a conversion by molar mass, not a printed value.

Assays:
Type in all cases: functional
[1] = test system: Staphylococcus epidermidis; assay: Antibacterial activity against coagulase-negative Staphylococcus epidermidis 225 after 50 passages by agar dilution method
Method in brief: (§1)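 Serial passage under drug. Inoculum was ~1 × 10^6 CFU/ml from overnight MHA growth, in 1 ml MHB at 35°C for 24 h. Drug ranged from 4 log2 steps above to 3 log2 steps below the MIC. […] MIC change is given as log2 steps.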

[2] = test system: Staphylococcus epidermidis; assay: Antibacterial activity against methicillin-susceptible coagulase-negative Staphylococcus epidermidis 057 after 50 passages by agar dilution method
Method in brief: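 Daily serial passage for up to 50 days at 35°C for 24 h in 1 ml MHB. Each transfer used 10 µl from the tube nearest the MIC (1–2 dilutions below) with the same turbidity as the drug-free control. MICs were measured by agar dilution, with changes given as log2 steps.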

[3] = test system: Staphylococcus epidermidis; assay: Antibacterial activity against coagulase-negative Staphylococcus epidermidis 057 after 50 passages by agar dilution method; method in brief: as §1
[4] = test system: Staphylococcus aureus; assay: Antibacterial activity against Staphylococcus aureus 145 after 47 passages by agar dilution method; method in brief: as §1
[5] = test system: Staphylococcus epidermidis; assay: Antibacterial activity against coagulase-negative Staphylococcus epidermidis 225 after 38 passages by agar dilution method; method in brief: as §1
[6] = test system: Staphylococcus epidermidis; assay: Antibacterial activity against methicillin-susceptible coagulase-negative Staphylococcus epidermidis 051 after 38 passages by agar dilution method
Method in brief: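 Daily serial passage for up to 50 days at 35°C for 24 h in 1 ml MHB. […] Each transfer used 10 µl from the tube nearest the MIC (1–2 dilutions below) with the same turbidity as the drug-free control. […] MICs were measured by agar dilution, with changes given as log2 steps.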

[7] = test system: Staphylococcus epidermidis; assay: Antibacterial activity against coagulase-negative Staphylococcus epidermidis 225 after 36 passages by agar dilution method; method in brief: as §1
[8] = test system: Staphylococcus aureus; assay: Antibacterial activity against methicillin-resistant Staphylococcus aureus 145 after 50 passages by agar dilution method; method in brief: as §1

**Q.** Which MIC [1] does the source give for `COc1ncc(C2c3ccccc3C=NN2C(=O)/C=C/c2cc(Cc3cnc(N)nc3N)cc(OC)c2OC)cn1` (stereo not drawn) here?
**A.** Its MIC is 128 µg/mL (≈ 232 µM).

**Q.** What about the MIC [2] of the same compound?
**A.** Its MIC is 128 µg/mL (≈ 232 µM).

**Q.** What about the MIC [3] of the same compound?
**A.** Its MIC is 128 µg/mL (≈ 232 µM).

**Q.** What does the source list for `COc1cc(Cc2cnc(N)nc2N)cc(/C=C/C(=O)N2N=Cc3ccccc3C2c2cnc(N(C)C)nc2)c1OC` (stereo not drawn)?
**A.** MIC [4]: > 128 µg/mL; MIC [5]: > 128 µg/mL; MIC [6]: > 128 µg/mL

**Q.** Which results are given for `COc1cc(Cc2cnc(N)nc2N)cc(/C=C/C(=O)N2N=Cc3ccccc3C2c2cnc(N3CCOCC3)nc2)c1OC` (stereo not drawn)?
**A.** MIC [7]: > 128 µg/mL; MIC [8]: 128 µg/mL (≈ 211 µM)
